Screens: PubChem, several laboratories
In the library only some 0.6% were active in any assay of this set; here they are far more common.
DDE Tn6 FP inh: DD(E)-Tn6 binding inhibition, primary FP screen; AID 720509; 370,000 tested, 0.21% active; P02675; inhibition, % at 8.3 µM; Fibrin DD(E) TRITC-Tn6 fluorescence polarization displacement;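 active = inhibition above a per-campaign cutoff: mean of compounds within control limits plus 3 SD, cut at about 15% in these data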;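 also: 0% = median of all compound wells on the plate and 100% = blocking peptide control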
Rtt109 Vps75: blocks Candida albicans Rtt109/Vps75 acetyltransferase activity | purified Rtt109/Vps75, ThioGlo CoA-SH fluorescence, 4 h | inhibition, % at 34.9 µM | 330,000 tested, 0.16% active;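 active = inhibition of at least 50% in every replicate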
Keap1-Nrf2 PPI: Keap1-Nrf2 (human) interaction inhibition; Q14145; Keap1 Kelch-Nrf2 peptide fluorescence polarization, 1536-well; inhibition, % at 9.4 µM; 340,000 tested, 0.15% active; AID 504523; in the data active = inhibition above about 12%;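 also: human Keap1 Kelch domain with fluorescein labeled Nrf2 9mer peptide probe; 0% = neutral control wells and 100% = peptide positive control; higher means more block of Keap1 binding to Nrf2 peptide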
Target sequence (Q14145 whole entry, looked up, the tested form may be a part): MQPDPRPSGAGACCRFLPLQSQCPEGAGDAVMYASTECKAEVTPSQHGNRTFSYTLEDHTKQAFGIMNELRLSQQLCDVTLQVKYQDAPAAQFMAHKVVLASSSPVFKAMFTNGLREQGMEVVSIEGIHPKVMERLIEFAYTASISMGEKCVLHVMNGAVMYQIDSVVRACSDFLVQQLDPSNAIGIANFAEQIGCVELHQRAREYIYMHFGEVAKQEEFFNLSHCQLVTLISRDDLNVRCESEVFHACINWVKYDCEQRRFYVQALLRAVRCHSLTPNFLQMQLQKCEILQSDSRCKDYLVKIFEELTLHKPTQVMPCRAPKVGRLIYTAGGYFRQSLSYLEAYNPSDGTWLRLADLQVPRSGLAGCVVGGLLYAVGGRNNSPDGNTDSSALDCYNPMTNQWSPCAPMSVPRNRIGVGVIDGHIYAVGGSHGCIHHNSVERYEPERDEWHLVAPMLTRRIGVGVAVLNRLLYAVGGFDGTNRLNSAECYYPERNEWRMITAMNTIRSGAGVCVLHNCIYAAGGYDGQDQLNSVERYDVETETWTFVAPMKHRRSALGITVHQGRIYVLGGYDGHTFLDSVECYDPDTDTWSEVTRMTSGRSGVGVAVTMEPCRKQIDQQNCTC
C-LANA FP: blocks KSHV LANA C-terminal domain binding to DNA; AID 504423; inhibition, % at 9 µM; MBP-C-LANA/FAM-LBS DNA binding, fluorescence polarization; 340,000 tested, 0.078% active;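 active = highest replicate inhibition at or above 60% at 9 µM, even if other replicates fall short; inactive = all replicates below 60% inhibition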;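 also: 0% = neutral control wells and 100% = 4 µM acridine orange control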
DDE Tn7 FP inh: inhibitors of Tn7 peptide binding to human fibrin DD(E); AID 720508; inhibition, % at 8.3 µM; FP displacement of FITC-Tn7 peptide from fibrin DD(E); 0% = median of compound wells per plate; P02675; 370,000 tested, 0.13% active;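 active = inhibition above the mean of compounds falling within the control limits plus 3 SD of them, cut at about 14% in these data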;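 also: 0% = plate median of compound wells and 100% = 10 µM Aha-Tn7 peptide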
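assay system = human clot-derived fibrin DD(E) complex | quantity = Fibrin-DD(E) at 2 µM final | timing = 10 min preincubation, 3 h with tracer, room temperature | signal = fluorescence polarization | measure = percent inhibition | benchmarks = high control wells with 10 µM unlabelled Aha-Tn7 peptide (full inhibition) | replicates = singlicate testing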
Tn6 DDE ctr: counter-screen for inhibitors of Tn6 peptide binding to fibrin DD(E); AID 720621; 680 tested, 2% active; TRITC-Tn6 fluorescence polarization displacement; 0% = median of compound wells, not DMSO; shares compounds with DDE Tn6 FP inh; inhibition, % at 8.3 µM;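 active = inhibition above the mean of test compounds lying between the control limits plus 3 SD of those, cut at about 14% in these data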;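 also: 0% = median of compound wells and 100% = wells with Aha-Tn7 blocking peptide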
DDE Tn6 confirm: DD(E)-Tn6 binding inhibition, FP confirmation. inhibition, % at 8.3 µM. shares compounds with DDE Tn6 FP inh. AID 720631. 680 tested, 10% active. FP displacement of TRITC-Tn6 peptide from DD(E); 0% = per-plate median of test wells;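 active = inhibition above the mean of compounds lying within the control limits plus 3 SD, cut at about 16% in these data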;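 also: 100% = high control wells holding a competing inhibitor peptide at 10 µM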
Starred values were filed as active, the others as inactive; . = not tested or not shown; + = active, no number.

SMILES	DDE Tn6 FP inh	Rtt109 Vps75	Keap1-Nrf2 PPI	C-LANA FP	DDE Tn7 FP inh	Tn6 DDE ctr	DDE Tn6 confirm
COc1cccc(NC(=O)C2CCCN2C(=O)NC2CCC(C)CC2)c1 (stereo unspecified)	5	.	.	.	5	.	.
N#CC1=C(N)Oc2cc(N)ccc2C1c1ccsc1 (stereo unspecified)	8	-7	-3	-1	7	.	.
CC(=O)Nc1sc2c(c1-c1nc3ccccc3s1)CCN(C)C2	-2	.	.	.	7	.	.
C/C(=C\C(=O)c1cccnc1)Nc1ccc(O)cc1	44*	3	0	0	11	6	-2
Cc1ccc(-c2csc3ncnc(N4CCN(c5ccccc5O)CC4)c23)cc1	16*	8	0	-1	4	4	-2
COc1ccccc1C(=O)COC(=O)C(NC(=O)Cc1ccccc1)C(C)C (stereo unspecified)	+	3	-5	-1	1	-5	-15
O=C(CSc1nnc(-c2ccco2)n1-c1ccc(Cl)cc1)Nc1ccc(S(=O)(=O)Nc2nccs2)cc1	-2	.	.	.	-8	.	.
Cc1ccc(-n2c(SCC(=O)c3ccc4ccccc4c3)nnc2-c2cccnc2)cc1	-1	.	.	.	7	.	.
COC(=O)C1CN(Cc2ccc(F)cc2)CCS(=O)(=O)N1Cc1ccccc1 (stereo unspecified)	0	.	.	.	-5	.	.
COC(=O)c1ccc2c(c1)SC1=C(CCCC1=O)N2	22*	2	-3	2	-1	1	24*
CCOCCCn1c(=S)[nH]c2cc(C(=O)NCC(OC)OC)ccc2c1=O	16*	-5	1	2	-3	-8	-15
CN1/C(=C\C=C2/SC(=S)NC2=O)C(C)(C)c2ccccc21	70*	30	-71	-59	-107	-95	57*
COCCCNC(=O)C[C@H]1C[C@@]2(C(=O)OC)C(=C[C@H](C3CCCC3)O[C@@H]2C)N(Cc2ccc(Cl)cc2Cl)C1=O	-3	.	.	.	-7	.	.
Fc1ccc(OCc2nnc(-c3ccccc3Br)o2)c(Cl)c1	10	-6	2	0	0	.	.
Cc1cc2ccccc2n1CCNC(=O)Cc1ccccc1	26*	-5	2	0	11	-6	-4
Cc1ccc(C(=O)n2cnc3ccccc32)cc1C	16*	-1	-5	-1	0	4	3
O=S1(=O)c2ccc(N3CC[C@@H](O)C3)cc2O[C@H]2CCN1C2	4	.	.	.	3	.	.
CCCCCOc1ccc(C2NC(=O)NC2=O)cc1 (stereo unspecified)	5	2	0	2	-4	.	.
O=C(c1ccc(Br)cn1)N1CCC(Oc2cccnc2)CC1	-6	.	.	.	6	.	.
CC1(C)CC(=O)C2=C(C1)N1C(=C(C#N)C2c2ccccc2Cl)N=C(N)c2ccccc21 (stereo unspecified)	17*	7	2	1	-6	2	0
C#CCOCCOCCOCCNc1nc(N2CCN(C(=O)[C@H](CCCCN)n3cc([C@@H](N)C(C)CC)nn3)CC2)nc(N2CCN(C(=O)[C@H](CCCCN)n3cc([C@@H](N)C(C)CC)nn3)CC2)n1 (stereo partly specified)	-5	.	.	.	-1	.	.
COc1ccc(NC(=O)c2oc3ccccc3c2NC(=O)COc2ccccc2OC)c(OC)c1	18*	3	-5	0	5	4	3
COC(=O)[C@H](C(C)C)N(CCc1cn(CC2CCCCC2)nn1)S(=O)(=O)c1ccc(F)cc1Br	0	.	.	.	-5	.	.
O=C(COC(=O)c1ccccc1Cc1ccccc1)Nc1ccc(SC(F)F)cc1	16*	-1	-1	-1	-4	-1	-21
COc1ccc(NC(=O)C(c2cc3c(cc2[N+](=O)[O-])OCO3)N(C)C)cc1 (stereo unspecified)	15*	0	3	0	-9	-3	-6
Cc1cc(Br)cn2c(Cc3ccsc3)c(-c3cccc(Cl)c3)nc12	18*	.	.	.	-1	11	6
O=C(NC1CC1)c1cccc2c1C(=O)c1ccc(N3CCC(N4CCCCC4)CC3)cc1S2(=O)=O	18*	.	.	.	-5	-3	0
COc1ccc(NC(=O)NNC(=O)CCn2nc(C)c([N+](=O)[O-])c2C)cc1OC	4	.	.	.	4	.	.
